How the values were obtained:
Format in all cases: functional
CCRF-CEM = experiment: Growth inhibition of human CCRF-CEM cells after 48 hrs by sulforhodamine B assay
How it was run: (§1)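 NCI 60-human-tumor-cell-line panel, with compounds tested over a 5-log dose range. Values are taken from dose-response curves as log10 molar concentrations: GI50 is 50% net growth inhibition, TGI is total growth inhibition, and LC50 is 50% net cell death.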

SN12C = experiment: Growth inhibition of human SN12C cells after 48 hrs by sulforhodamine B assay
How it was run: (§2)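 Run in the NCI 60-human-tumour-cell-line panel, tested over a 5-log dose range. Dose–response curves gave three values per cell line, each as a log10 molar concentration: GI50 (50% inhibition of net cell growth), TGI (total inhibition of net growth) and LC50 (50% net cell death). The mean graph midpoint is the arithmetic mean over all lines, with insensitive lines entered at the highest concentration tested.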

NCI-H226 = experiment: Growth inhibition of human NCI-H226 cells after 48 hrs by sulforhodamine B assay; conditions: NCI-H226, 48 h; how it was run: as §1
SR = experiment: Growth inhibition of human SR cells after 48 hrs by sulforhodamine B assay; how it was run: as §2
UO-31 = experiment: Growth inhibition of human UO31 cells after 48 hrs by sulforhodamine B assay; conditions: UO-31, 48 h; how it was run: as §2
MOLT-4 = experiment: Growth inhibition of human MOLT4 cells after 48 hrs by sulforhodamine B assay; conditions: MOLT-4, 48 h; how it was run: as §1
TK-10 = experiment: Growth inhibition of human TK10 cells after 48 hrs by sulforhodamine B assay; conditions: TK-10, 48 h; how it was run: as §2
NCI-H460 [1] = experiment: Growth inhibition of human NCI-H460 cells after 48 hrs by sulforhodamine B assay; conditions: NCI-H460, 48 h; how it was run: as §1
HL-60(TB) = experiment: Growth inhibition of human HL-60(TB) cells after 48 hrs by sulforhodamine B assay; conditions: HL-60, 48 h
How it was run: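 Tested only on compounds active in a three-line prescreen, in the NCI 60-human-tumour-cell-line panel over a 5-log dose range. Values come from dose–response curves as log10 molar GI50, the concentration inhibiting 50% net cell growth. Log10 TGI (total growth inhibition) and log10 LC50 (50% net cell death) were derived too. Mean graph midpoints include insensitive lines at the highest concentration tested.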

UACC-257 = experiment: Growth inhibition of human UACC257 cells after 48 hrs by sulforhodamine B assay; conditions: UACC-257, 48 h; how it was run: as §2
PC-3 = experiment: Growth inhibition of human PC3 cells after 48 hrs by sulforhodamine B assay; conditions: PC-3, 48 h; how it was run: as §1
EKVX = experiment: Growth inhibition of human EKVX cells after 48 hrs by sulforhodamine B assay; how it was run: as §1
A498 = experiment: Growth inhibition of human A498 cells after 48 hrs by sulforhodamine B assay; conditions: A498, 48 h; how it was run: as §1
SK-OV-3 = experiment: Growth inhibition of human SKOV3 cells after 48 hrs by sulforhodamine B assay; conditions: SK-OV-3, 48 h; how it was run: as §1
OVCAR-8 = experiment: Growth inhibition of human OVCAR8 cells after 48 hrs by sulforhodamine B assay; conditions: OVCAR-8, 48 h; how it was run: as §1
HCT-15 = experiment: Growth inhibition of human HCT15 cells after 48 hrs by sulforhodamine B assay; conditions: HCT-15, 48 h; how it was run: as §1
IGROV-1 = experiment: Growth inhibition of human IGROV1 cells after 48 hrs by sulforhodamine B assay; conditions: IGROV-1, 48 h; how it was run: as §1
MCF7 = experiment: Growth inhibition of human MCF7 cells after 48 hrs by sulforhodamine B assay; conditions: MCF7, 48 h; how it was run: as §1
Malme-3M = experiment: Growth inhibition of human MALME-3M cells after 48 hrs by sulforhodamine B assay; how it was run: as §1
HOP-62 = experiment: Growth inhibition of human HOP62 cells after 48 hrs by sulforhodamine B assay; conditions: HOP-62, 48 h; how it was run: as §1
A549 = experiment: Growth inhibition of human A549 cells after 48 hrs by sulforhodamine B assay; conditions: A549, 48 h; how it was run: as §1
NCI-H460 [2] = experiment: Anticancer activity against human NCI-H460 cells assessed as cell growth at 100 uM after 48 hrs by sulforhodamine B assay; conditions: NCI-H460, 48 h, read-out: Activity
DU-145 = experiment: Growth inhibition of human DU145 cells after 48 hrs by sulforhodamine B assay; conditions: DU-145, 48 h; how it was run: as §1
KM12 = experiment: Growth inhibition of human KM12 cells after 48 hrs by sulforhodamine B assay; conditions: KM12, 48 h; how it was run: as §1
T47D = experiment: Growth inhibition of human T47D cells after 48 hrs by sulforhodamine B assay; how it was run: as §2
[3] = read-out: pLC50 (the source's name) (converted)

## Nc1cc(N)c2nc(-c3ccccc3)c(NCc3ccc(Cl)c(Cl)c3)nc2c1
CCRF-CEM
  GI50: 0.132 µM
  LC50: 17.4 µM
CCRF-CEM; read-out: pTGI (converted)
  TGI: 1.82 µM
SN12C
  GI50: 6.03 µM
SN12C; [3]
  CC50: 87.1 µM
SN12C; read-out: pTGI (converted)
  TGI: 24 µM
NCI-H226
  GI50: 22.4 µM
  LC50: 95.5 µM
NCI-H226; read-out: pTGI (converted)
  TGI: 46.8 µM
SR
  GI50: 1.62 µM
  LC50 (concentration giving 50% net cell death): > 100 µM
SR; read-out: pTGI (converted)
  TGI: 6.03 µM
UO-31
  GI50: 4.17 µM
UO-31; [3]
  CC50: > 100 µM
UO-31; read-out: pTGI (converted)
  TGI: > 100 µM
MOLT-4
  GI50: 2.09 µM
  LC50: > 100 µM
MOLT-4; read-out: pTGI (converted)
  TGI: > 100 µM
TK-10
  GI50: 12.9 µM
TK-10; [3]
  CC50: 72.4 µM
TK-10; read-out: pTGI (converted)
  TGI: 30.2 µM
NCI-H460 [1]
  GI50: 20.9 µM
  LC50 (50% net cell kill): > 100 µM
NCI-H460 [1]; read-out: pTGI (converted)
  TGI: 46.8 µM
HL-60(TB)
  GI50: 1.82 µM
  LC50: > 100 µM
HL-60(TB); read-out: pTGI (converted)
  TGI: 7.94 µM
UACC-257
  GI50: 4.57 µM
UACC-257; [3]
  CC50: 43.7 µM
UACC-257; read-out: pTGI (converted)
  TGI: 15.8 µM
PC-3
  GI50: 1.74 µM
PC-3; [3]
  CC50: 19.1 µM
PC-3; read-out: pTGI (converted)
  TGI: 5.13 µM
EKVX
  GI50: 11 µM
  LC50 (50% net cell kill): > 100 µM
EKVX; read-out: pTGI (converted)
  TGI: 38.9 µM
A498
  GI50: 17.4 µM
A498; [3]
  CC50: 60.3 µM
A498; read-out: pTGI (converted)
  TGI: 32.4 µM
SK-OV-3
  GI50: 18.6 µM
SK-OV-3; [3]
  CC50: 69.2 µM
SK-OV-3; read-out: pTGI (converted)
  TGI: 36.3 µM
OVCAR-8
  GI50: 3.39 µM
OVCAR-8; [3]
  CC50: > 100 µM
OVCAR-8; read-out: pTGI (converted)
  TGI: 13.5 µM
HCT-15
  GI50: 4.68 µM
  LC50: > 100 µM
HCT-15; read-out: pTGI (converted)
  TGI: > 100 µM
IGROV-1
  GI50: 1.95 µM
IGROV-1; [3]
  CC50: 29.5 µM
IGROV-1; read-out: pTGI (converted)
  TGI: 5.89 µM
MCF7
  GI50: 12.3 µM
MCF7; [3]
  CC50: > 100 µM
MCF7; read-out: pTGI (converted)
  TGI: 53.7 µM
Malme-3M
  GI50: 3.39 µM
Malme-3M; [3]
  CC50: 50.1 µM
Malme-3M; read-out: pTGI (converted)
  TGI: 13.8 µM
HOP-62
  GI50: 15.8 µM
  LC50: 64.6 µM
HOP-62; read-out: pTGI (converted)
  TGI: 31.6 µM
A549
  GI50: 10.7 µM
  LC50: 69.2 µM
A549; read-out: pTGI (converted)
  TGI: 27.5 µM
NCI-H460 [2]
  growth at 100 µM: 0%
DU-145
  GI50: 16.2 µM
DU-145; [3]
  CC50: 69.2 µM
DU-145; read-out: pTGI (converted)
  TGI: 33.1 µM
KM12
  GI50: 3.39 µM
  LC50 (50% net cell kill): > 100 µM
KM12; read-out: pTGI (converted)
  TGI: 21.4 µM
T47D
  GI50: 19.5 µM
T47D; [3]
  CC50: > 100 µM
T47D; read-out: pTGI (converted)
  TGI: 55 µM

Source: ChEMBL document CHEMBL1137710, “Synthesis and in vitro antitumor activity of new quinoxaline derivatives” (2009)
